Test system: Fibroblast
Assay: Multiplex assay against human fibroblast
Type: toxicity, cell-based
How it was run: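 Phenotypes for tubulin, mitochondrial mass and membrane permeability are expressed as per cents of healthy-nucleus cells. Cells were stained live at seeding with Hoechst33342, BioTracker Green Microtubule Cytoskeleton Dye, MitoTracker Red and Annexin V Alexa Fluor 680, then imaged after compound addition on a CQ1 microscope at 37°C and 5% CO2. Machine-learning gating in CellPathfinder separated Hoechst high-intensity objects from normal cells, divided normal cells by nuclear state (healthy, pyknosed, fragmented) and divided pyknosed cells into mitotic or apoptotic.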

[1] = 12 h, 1 µM, compound concentration 1 uM, replicate 1
[2] = 12 h, 1 µM, compound concentration 1 uM, replicate 2
[3] = 12 h, 10 µM, compound concentration 10 uM, replicate 1
[4] = 12 h, 10 µM, compound concentration 10 uM, replicate 2
[5] = 24 h, 1 µM, compound concentration 1 uM, replicate 1
[6] = 24 h, 1 µM, compound concentration 1 uM, replicate 2
[7] = 24 h, 10 µM, compound concentration 10 uM, replicate 1
[8] = 24 h, 10 µM, compound concentration 10 uM, replicate 2
[9] = 48 h, 1 µM, compound concentration 1 uM, replicate 1
[10] = 48 h, 1 µM, compound concentration 1 uM, replicate 2
[11] = 48 h, 10 µM, compound concentration 10 uM, replicate 1
[12] = 48 h, 10 µM, compound concentration 10 uM, replicate 2

CCc1ccc(OCc2ccccc2C(=O)Nc2ccc3nc(C)cc(N)c3c2)cc1.Cl
Population Apoptotic (%) [1]: 67%
Population Fragmented Nuclei (%) [1]: 31%
Population Healthy Nuclei (%) [1]: 33%
Population Hoechst High Intensity Objects (%) [1]: 11%
Population Membrane Permeable-Phenotype (%) [1]: 9%
Population Mitochondria Different-Phenotype (%) [1]: 44%
Population Mitotic Cells (%) [1]: 32%
Population Normal (%) [1]: 88%
Population Pyknosed Nuclei (%) [1]: 35%
Population Tubulin-Different-Phenotype (%) [1]: 63%
Total Cell Count [1]: 177
Population Apoptotic (%) [2]: 71%
Population Fragmented Nuclei (%) [2]: 33%
Population Hoechst High Intensity Objects (%) [2]: 16%
Population Membrane Permeable-Phenotype (%) [2]: 28%
Population Mitochondria Different-Phenotype (%) [2]: 92%
Population Mitotic Cells (%) [2]: 28%
Population Normal (%) [2]: 84%
Population Pyknosed Nuclei (%) [2]: 33%
Population Tubulin-Different-Phenotype (%) [2]: 85%
Total Cell Count [2]: 68
Population Apoptotic (%) [3]: 26%
Population Fragmented Nuclei (%) [3]: 15%
Population Healthy Nuclei (%) [3]: 18%
Population Hoechst High Intensity Objects (%) [3]: 22%
Population Membrane Permeable-Phenotype (%) [3]: 16%
Population Mitochondria Different-Phenotype (%) [3]: 55%
Population Mitotic Cells (%) [3]: 73%
Population Normal (%) [3]: 77%
Population Pyknosed Nuclei (%) [3]: 65%
Population Tubulin-Different-Phenotype (%) [3]: 88%
Total Cell Count [3]: 125
Population Apoptotic (%) [4]: 76%
Population Fragmented Nuclei (%) [4]: 8%
Population Healthy Nuclei (%) [4]: 14%
Population Hoechst High Intensity Objects (%) [4]: 12%
Population Membrane Permeable-Phenotype (%) [4]: 100%
Population Mitochondria Different-Phenotype (%) [4]: 100%
Population Mitotic Cells (%) [4]: 23%
Population Normal (%) [4]: 87%
Population Pyknosed Nuclei (%) [4]: 77%
Population Tubulin-Different-Phenotype (%) [4]: 100%
Total Cell Count [4]: 50
Population Apoptotic (%) [5]: 79%
Population Fragmented Nuclei (%) [5]: 32%
Population Healthy Nuclei (%) [5]: 22%
Population Hoechst High Intensity Objects (%) [5]: 13%
Population Membrane Permeable-Phenotype (%) [5]: 10%
Population Mitochondria Different-Phenotype (%) [5]: 60%
Population Mitotic Cells (%) [5]: 20%
Population Normal (%) [5]: 86%
Population Pyknosed Nuclei (%) [5]: 45%
Population Tubulin-Different-Phenotype (%) [5]: 86%
Total Cell Count [5]: 158
Population Apoptotic (%) [6]: 83%
Population Fragmented Nuclei (%) [6]: 25%
Population Healthy Nuclei (%) [6]: 28%
Population Hoechst High Intensity Objects (%) [6]: 17%
Population Membrane Permeable-Phenotype (%) [6]: 27%
Population Mitochondria Different-Phenotype (%) [6]: 90%
Population Mitotic Cells (%) [6]: 16%
Population Normal (%) [6]: 82%
Population Pyknosed Nuclei (%) [6]: 46%
Population Tubulin-Different-Phenotype (%) [6]: 63%
Total Cell Count [6]: 92
Population Apoptotic (%) [7]: 40%
Population Fragmented Nuclei (%) [7]: 25%
Population Healthy Nuclei (%) [7]: 48%
Population Hoechst High Intensity Objects (%) [7]: 50%
Population Membrane Permeable-Phenotype (%) [7]: 16%
Population Mitochondria Different-Phenotype (%) [7]: 37%
Population Mitotic Cells (%) [7]: 60%
Population Normal (%) [7]: 49%
Population Pyknosed Nuclei (%) [7]: 25%
Population Tubulin-Different-Phenotype (%) [7]: 97%
Total Cell Count [7]: 155
Population Apoptotic (%) [8]: 70%
Population Fragmented Nuclei (%) [8]: 15%
Population Healthy Nuclei (%) [8]: 38%
Population Hoechst High Intensity Objects (%) [8]: 31%
Population Membrane Permeable-Phenotype (%) [8]: 47%
Population Mitochondria Different-Phenotype (%) [8]: 94%
Population Mitotic Cells (%) [8]: 30%
Population Normal (%) [8]: 68%
Population Pyknosed Nuclei (%) [8]: 45%
Population Tubulin-Different-Phenotype (%) [8]: 94%
Total Cell Count [8]: 47
Population Apoptotic (%) [9]: 90%
Population Fragmented Nuclei (%) [9]: 46%
Population Healthy Nuclei (%) [9]: 20%
Population Hoechst High Intensity Objects (%) [9]: 20%
Population Membrane Permeable-Phenotype (%) [9]: 40%
Population Mitochondria Different-Phenotype (%) [9]: 32%
Population Mitotic Cells (%) [9]: 9%
Population Normal (%) [9]: 79%
Population Pyknosed Nuclei (%) [9]: 33%
Population Tubulin-Different-Phenotype (%) [9]: 72%
Total Cell Count [9]: 157
Population Apoptotic (%) [10]: 84%
Population Fragmented Nuclei (%) [10]: 51%
Population Healthy Nuclei (%) [10]: 25%
Population Hoechst High Intensity Objects (%) [10]: 16%
Population Membrane Permeable-Phenotype (%) [10]: 30%
Population Mitochondria Different-Phenotype (%) [10]: 55%
Population Mitotic Cells (%) [10]: 15%
Population Normal (%) [10]: 83%
Population Pyknosed Nuclei (%) [10]: 23%
Population Tubulin-Different-Phenotype (%) [10]: 70%
Total Cell Count [10]: 96
Population Fragmented Nuclei (%) [11]: 68%
Population Healthy Nuclei (%) [11]: 28%
Population Hoechst High Intensity Objects (%) [11]: 47%
Population Membrane Permeable-Phenotype (%) [11]: 4%
Population Mitochondria Different-Phenotype (%) [11]: 68%
Population Normal (%) [11]: 52%
Population Pyknosed Nuclei (%) [11]: 2%
Population Tubulin-Different-Phenotype (%) [11]: 86%
Total Cell Count [11]: 146
Population Apoptotic (%) [12]: 100%
Population Fragmented Nuclei (%) [12]: 86%
Population Healthy Nuclei (%) [12]: 8%
Population Hoechst High Intensity Objects (%) [12]: 39%
Population Membrane Permeable-Phenotype (%) [12]: 0%
Population Mitochondria Different-Phenotype (%) [12]: 50%
Population Mitotic Cells (%) [12]: 0%
Population Normal (%) [12]: 60%
Population Pyknosed Nuclei (%) [12]: 4%
Population Tubulin-Different-Phenotype (%) [12]: 50%
Total Cell Count [12]: 38
